Reference: ChEMBL document CHEMBL2169772, “Discovery of (2S)-1-[4-(2-{6-amino-8-[(6-bromo-1,3-benzodioxol-5-yl)sulfanyl]-9H-purin-9-yl}ethyl)piperidin-1-yl]-2-hydroxypropan-1-one (MPC-3100), a purine-based Hsp90 inhibitor” (J Med Chem, 2012)

How the values were obtained:
[1] = Cmax in Swiss nude mouse at 100 mg/kg, po by LC-ESI-MS/MS method; type: ADME, organism-based; set-up: dose 100 mg/kg, route oral; conditions: in vivo
Method in brief: (§1)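 Single oral gavage in mice, vehicle 40% Captisol in phosphate buffer. EDTA plasma from cardiac puncture. Acetonitrile precipitation with internal standard, then LC-ESI-MS/MS quantitation against a 10–10 000 ng/mL standard curve. Cmax and AUC by noncompartmental analysis.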

[2] = Tmax in Swiss nude mouse at 10 mg/kg, po by LC-ESI-MS/MS method; type: ADME, organism-based; set-up: dose 10 mg/kg, route oral; conditions: in vivo
Method in brief: (§2)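 Mice dosed by oral gavage, vehicle DMA/PEG300/EtOH/H2O (3/40/12/45, v/v/v/v). Blood drawn by cardiac puncture into EDTA plasma. Three or five animals per time point. Plasma precipitated with acetonitrile plus internal standard. Quantified by LC-ESI-MS/MS against a 10–10 000 ng/mL standard curve with QC samples. Noncompartmental analysis.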

[3] = Volume of distribution in Swiss nude mouse at 2.5 mg/kg, iv by LC-ESI-MS/MS method; type: ADME, organism-based; set-up: dose 2.5 mg/kg, route intravenous; conditions: in vivo
Method in brief: (§3)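 Intravenous dose in mice, vehicle DMA/PEG300/EtOH/H2O 3/40/12/45. Sampling at 5, 15, 30, 60, 120, 240, 480 and 720 min, three or five animals per time point. Cardiac-puncture EDTA plasma. Acetonitrile protein precipitation with internal standard, then LC-ESI-MS/MS (10–10 000 ng/mL curve). Parameters by noncompartmental fit.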

[4] = target: T1, Heat shock protein HSP90 (Homo sapiens, UniProt P07900+P08238); experiment: Inhibition of human HSP90 using BODIPY labelled geldanamycin as substrate by fluorescence polarization assay; type: protein assay
[5] = Lipophilicity, log P of the compound; type: physicochemical; conditions: octanol/water
[6] = tested on: Mus musculus; experiment: Inhibition of HSP90 in mouse liver assessed as induction of HSP70 mRNA expression at 100 mg/kg, po after 6 hrs relative to control; type: functional
[7] = Half life in Swiss nude mouse at 2.5 mg/kg, iv by LC-ESI-MS/MS method; type: ADME, organism-based; set-up: dose 2.5 mg/kg, route intravenous; conditions: in vivo; method in brief: as §3
[8] = AUC in Swiss nude mouse at 100 mg/kg, po by LC-ESI-MS/MS method; type: ADME, organism-based; set-up: dose 100 mg/kg, route oral; conditions: plasma; method in brief: as §1
[9] = Cytotoxicity against human NCI-ADR-RES cells overexpressing P-gp 1 assessed as inhibition of tumor growth incubated for 72 hrs by luminometry; type: functional, cell-based
Method in brief: (§4)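 Cells seeded at 5000 per well in DMEM with 10% serum and left overnight. Compound added from DMSO dilutions (0.4% DMSO final) for 72 h. After 5 min at room temperature, ATPLite two-step lysis and substrate added, 5 min incubation, then luminescence read. Values are the mean of at least two experiments.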

[10] = Oral bioavailability in Swiss nude mouse at 100 mg/kg administered using captisol and phosphate buffer system formulation by LC-ESI-MS/MS method; conditions: in vivo
[11] = AUC in Swiss nude mouse at 2.5 mg/kg, iv by LC-ESI-MS/MS method; type: ADME, organism-based; set-up: dose 2.5 mg/kg, route intravenous; conditions: plasma; method in brief: as §3
[12] = target: T1, Heat shock protein HSP90; experiment: Inhibition of human HSP90 in HCT116 cells expressing Her2 gene assessed as degradation of Her2 after 4 hrs by luciferase reporter gene assay; type: cell-based; conditions: hct-116
Method in brief: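 HCT116 cells stably transfected with Her2 kinase domain (aa 641–975) fused to firefly luciferase. Seeded at 10 000 per well in DMEM with 10% serum and left overnight. Compound added from DMSO (0.4% final) for 4 h. Steady-Glo added at room temperature for 5 min, then luminescence read.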

[13] = Cmax in Swiss nude mouse at 10 mg/kg, po by LC-ESI-MS/MS method; type: ADME, organism-based; set-up: dose 10 mg/kg, route oral; conditions: in vivo; method in brief: as §2
[14] = tested on: HCT-116; experiment: Cytotoxicity against human HCT116 cells assessed as inhibition of tumor growth incubated for 72 hrs by luminometry; type: functional, cell-based; conditions: HCT-116, 72 h; method in brief: as §4
[15] = Oral bioavailability in Swiss nude mouse at 10 mg/kg by LC-ESI-MS/MS method; type: ADME, organism-based; conditions: in vivo; method in brief: as §2
[16] = tested on: Mus musculus; experiment: Hepatic clearance in Swiss nude mouse at 2.5 mg/kg, iv by LC-ESI-MS/MS method; type: ADME, organism-based, Liver; set-up: dose 2.5 mg/kg, route intravenous; conditions: in vivo; method in brief: as §3
[17] = (§5) Metabolic stability in human liver microsomes assessed as percent of residual drug in presence of NADPH incubated for 40 mins by LC-ESI-MS/MS method; type: ADME, Microsome; conditions: liver microsomes, read-out: Stability
Method in brief: (§6)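 Test article incubated in duplicate with human liver microsomes (0.5 mg/mL protein) in 100 mM potassium phosphate pH 7.4. Started with 1 mM NADPH. Stopped with acetonitrile at 0, 10, 20 and 40 min. LC-MS/MS peak area at 40 min reported as percent of 0 min. No-NADPH control incubated for 40 min.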

[18] = AUC in Swiss nude mouse at 10 mg/kg, po by LC-ESI-MS/MS method; type: ADME, organism-based; set-up: dose 10 mg/kg, route oral; conditions: plasma; method in brief: as §2
[19] = Solubility of compound in phosphate buffer at pH 7.4; type: physicochemical
[20] = tested on: HCT-116; experiment: Ratio of IC50 for human NCI-ADR-RES cells overexpressing P-gp1 to IC50 for human HCT116 cells; type: functional
[21] = tested on: Liver microsomes; experiment: as §5; type: ADME, Microsome; conditions: microsomes, 40 min; method in brief: as §6

| SMILES | Cmax [1] | Tmax [2] | Vd [3] | IC50 [4] | fold change (FC) [6] | half-life [7] | AUC [8] | IC50 [9] | bioavailability [10] | AUC [11] | IC50 [12] | Cmax [13] | IC50 [14] | bioavailability [15] | CLH [16] | remaining at 40 min [17] | AUC [18] | other results |
| --- | --- | --- | --- | --- | --- | --- | --- | --- | --- | --- | --- | --- | --- | --- | --- | --- | --- | --- |
| Nc1ncnc2c1nc(Sc1cc3c(cc1Br)OCO3)n2CCC1CCN(C=O)CC1 | 10900 ng/mL | 60 min | 1.45 L/kg | 150 nM | 47 | 30 min | 63900 ng·h/mL | 2800 nM | > 50% | 1320 ng·h/mL | 70 nM | 354 ng/mL | 430 nM | 35% | 31.65 mL/min/kg | 17% | 1810 ng·h/mL | logP [5]: 3.42 |
| Nc1ncnc2c1nc(Sc1cc3c(cc1Br)OCO3)n2CCC(N)C1CC1 (configuration not stated) | – | – | – | 80 nM | – | – | – | – | – | – | – | – | – | 0.4% | – | 75% | – | solubility [19]: > 100 µM |
| CC(C)N1CCC(CCn2c(Sc3cc4c(cc3Br)OCO4)nc3c(N)ncnc32)CC1 | – | – | – | 900 nM | – | – | – | 7250 nM | – | – | 320 nM | – | 2580 nM | – | – | – | – | Ratio IC50 [20]: 2 |
| Nc1ncnc2c1nc(Sc1cc3c(cc1Br)OCO3)n2CCC1C[C@H]2CC[C@@H](C1)O2 (some centres not stated) | – | – | – | – | – | – | – | – | – | – | – | – | – | – | – | – | – | Stability [21]: Unstable |
| Nc1ncnc2c1nc(Sc1cc3c(cc1Br)OCO3)n2CCC1CCN(C(=O)CO)CC1 | 7780 ng/mL | 15 min | 3 L/kg | 110 nM | 18 | 30 min | 25100 ng·h/mL | 2000 nM | > 50% | 574 ng·h/mL | 60 nM | 588 ng/mL | 380 nM | 57% | 72.65 mL/min/kg | 54% | 1320 ng·h/mL | – |
| Nc1ncnc2c1nc(Sc1cc3c(cc1Br)OCCO3)n2CCC1CCN(C(=O)CO)CC1 | 7530 ng/mL | 15 min | 5.93 L/kg | 90 nM | 1.7 | 51 min | 18200 ng·h/mL | 10000 nM | > 50% | 517 ng·h/mL | 40 nM | 55 ng/mL | 820 nM | 34% | 80.55 mL/min/kg | 45% | 702 ng·h/mL | – |
| CN1[C@@H]2CC[C@H]1CC(CCn1c(Sc3cc4c(cc3Br)OCO4)nc3c(N)ncnc31)C2 (some centres not stated) | – | – | – | – | – | – | – | – | – | – | – | – | – | – | – | – | – | Stability [21]: Unstable |
| Nc1ncnc2c1nc(Sc1cc3c(cc1Br)OC(F)(F)O3)n2CCC1CCN(C=O)CC1 | – | – | – | > 5000 nM | – | – | – | – | – | – | – | – | – | – | – | 0% | – | logP [5]: 4.82 |
| Nc1ncnc2c1nc(Sc1cc3occc3cc1Br)n2CCC1CCN(C=O)CC1 | – | 30 min | 1.06 L/kg | 59 nM | – | 18 min | – | 1100 nM | – | 880 ng·h/mL | 48 nM | 2230 ng/mL | 260 nM | 131% | 47.35 mL/min/kg | 53% | 4610 ng·h/mL | – |
| C[C@H](O)C(=O)N1CCC(CCn2c(Sc3cc4c(cc3Br)OCCO4)nc3c(N)ncnc32)CC1 | 11600 ng/mL | 30 min | 1.07 L/kg | 150 nM | 3.2 | 25.8 min | 40400 ng·h/mL | 6500 nM | > 50% | 1460 ng·h/mL | 74 nM | 564 ng/mL | 470 nM | 20% | 28.53 mL/min/kg | 45% | 1190 ng·h/mL | – |
| C[C@@H](O)C(=O)N1CCC(CCn2c(Sc3cc4c(cc3Br)OCO4)nc3c(N)ncnc32)CC1 | 8400 ng/mL | 15 min | 1.32 L/kg | 110 nM | 24 | 36 min | 50300 ng·h/mL | 3300 nM | > 50% | 1650 ng·h/mL | 90 nM | 1430 ng/mL | 640 nM | 37% | 25.22 mL/min/kg | 58% | 2410 ng·h/mL | – |
| C[C@@H](O)C(=O)N1CCC(CCn2c(Sc3cc4c(cc3Br)OCCO4)nc3c(N)ncnc32)CC1 | 9300 ng/mL | 60 min | 1.35 L/kg | 110 nM | 3.8 | 36 min | 32600 ng·h/mL | 9800 nM | > 50% | 1530 ng·h/mL | 69 nM | 1180 ng/mL | 920 nM | 32% | 27.32 mL/min/kg | 35% | 1960 ng·h/mL | – |
| Nc1ncnc2c1nc(Sc1cc3c(cc1Br)OCCO3)n2CCC1CCN(C=O)CC1 | 8540 ng/mL | 60 min | 1.05 L/kg | 60 nM | 2.3 | 16.8 min | 38000 ng·h/mL | 2100 nM | > 50% | 967 ng·h/mL | 49 nM | 312 ng/mL | 670 nM | 30% | 43.08 mL/min/kg | 42% | 1180 ng·h/mL | – |
